Compounds with a hit are over-represented: about 0.61% of the library has one in this group of screens.
E-selectin induc: E-selectin induction on HUVECs. P16581. HUVEC E-selectin immunofluorescence imaging; normalized: neutral wells 0, TNF-alpha wells 100. activation, % at 7.58 µM. 260,000 tested, 0.37% active;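 active means mean E-selectin-positive cell signal at least 10% of the positive control, reached in at least 60% of replicates, without over 20% cell loss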
Target sequence (P16581 whole entry, looked up): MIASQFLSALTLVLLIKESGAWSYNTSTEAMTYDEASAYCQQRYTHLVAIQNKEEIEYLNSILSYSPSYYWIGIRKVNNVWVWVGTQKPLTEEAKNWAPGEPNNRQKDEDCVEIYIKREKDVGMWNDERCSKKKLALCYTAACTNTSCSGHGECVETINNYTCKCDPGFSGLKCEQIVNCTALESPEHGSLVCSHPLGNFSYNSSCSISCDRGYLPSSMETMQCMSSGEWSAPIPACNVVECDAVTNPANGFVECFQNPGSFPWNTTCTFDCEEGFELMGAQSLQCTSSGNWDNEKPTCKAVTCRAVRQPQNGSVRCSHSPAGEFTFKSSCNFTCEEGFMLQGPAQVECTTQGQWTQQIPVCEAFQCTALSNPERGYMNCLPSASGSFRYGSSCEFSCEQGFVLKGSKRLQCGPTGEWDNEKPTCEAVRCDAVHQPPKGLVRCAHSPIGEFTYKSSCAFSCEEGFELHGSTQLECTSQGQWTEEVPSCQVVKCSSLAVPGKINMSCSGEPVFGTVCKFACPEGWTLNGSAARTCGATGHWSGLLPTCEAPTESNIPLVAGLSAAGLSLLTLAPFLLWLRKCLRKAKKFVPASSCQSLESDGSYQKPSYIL
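System: HUVEC, human umbilical vein endothelial cells; quantity: 3,000 cells/well; buffer or medium: EGM-2 medium, gelatin-coated wells; dosing: single-point compound dose; detection: immunofluorescence imaging; evaluation: % PE-positive cells; benchmarks: TNF-alpha, DMSO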
F508del corr: correctors of CFTR F508del function in bronchial epithelial cells; CFBE cells, YFP halide quenching; stimulated with forskolin plus potentiator P3; % fluorescence drop versus neutral controls; activity (quench increase), % at 7.58 µM; 350,000 tested, 0.36% active;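 active means mean added fluorescence quench of at least 8% versus neutral control, with both replicates also reaching 8%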;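 further: cells transiently co-express mutant CFTR-F508del with the halide-sensitive YFP; corrector assay measuring rescue of mutant channel to the surface after 24 h compound exposure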
Xi reactivation: activators of X-chromosome reactivation in mouse fibroblasts | XiGFP mouse fibroblasts, % GFP-positive cells imaging, 3 d; cells co-treated with 5-aza-dC sensitizer; scaled so ellipticine positive control = 100% | 360,000 tested, 0.055% active | activation, % at 7.58 µM | AID 743238;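 active means mean normalized replicate activation at least 10% and every replicate at or above 10%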
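Material: XiGFP fibroblasts, SV40-immortalized; Buffer or medium: DMEM containing 5-aza-dC; Compound dosing: single point; Times: 3 days compound exposure.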
Of the large screens only hits and unclear results are named; the others gave an inactive call; ! = not active in a repeat.

COc1ccc(C2c3ccc4ccccc4c3Oc3ncn(CCCO)c(=N)c32)cc1OC (centres undefined)	F508del corr 15
COc1ccc(-c2oc3ccc(N4CCOCC4)cc3c2C#CCO)cc1	none
Cc1ccc(C)c(S(=O)(=O)N2CCCCC2CCNC(=O)C(=O)NCc2ccccn2)c1 (centres undefined)	none
CN1CCN(C(=O)C[C@H]2CC[C@H]3[C@@H](COc4ccc(NC(=O)c5cccs5)cc4C(=O)N3C)O2)CC1	none
C[C@@H]1CN([C@@H](C)CO)C(=O)Cc2cc(NC(=O)Cn3cnnn3)ccc2O[C@@H]1CN(C)S(=O)(=O)c1cccs1	none
CCOc1ccc(S(=O)(=O)NCc2cccnc2)c2ccccc12	none (no result: E-selectin induc, Xi reactivation)
C[C@@H]1CN([C@H](C)CO)C(=O)Cc2cc(NC(=O)Cn3cnnn3)ccc2O[C@@H]1CN(C)C(=O)Nc1ccc(F)cc1	none
C[C@H](NC(=O)C[C@H]1CC[C@@H](NC(=O)C2CCOCC2)[C@@H](CO)O1)c1ccccc1	none
O=C(Nc1ccc(F)cc1)N1C[C@H]2[C@@H](c3ccccc31)[C@H](CO)N2Cc1ccccc1	none
C[C@H]1C[C@H]2[C@@H]3CCC4=CC(=O)C=C[C@]4(C)[C@@]3(F)[C@@H](O)C[C@]2(C)[C@@]1(O)C(=O)CO	F508del corr 10.1
COc1ccc(CN(C)C[C@@H]2Oc3c(NC(=O)C4CCOCC4)cccc3C(=O)N([C@H](C)CO)C[C@H]2C)cc1	none
C[C@H](CO)N1C[C@H](C)[C@@H](CN(C)Cc2ccc(Oc3ccccc3)cc2)Oc2ccc(NC(=O)Nc3ccc(C(F)(F)F)cc3)cc2C1=O	E-selectin induc 273
COc1ccc(-n2nnnc2CNC(=O)C(=O)c2c[nH]c3ccccc23)cc1	none (no result: E-selectin induc)
COc1cc(/C=C/C(=O)OCC(=O)Nc2ccc(Cl)cn2)ccc1O	E-selectin induc 46.5
O=C1/C(=C\c2cc(Cl)c(O)c(Cl)c2)SC(=S)N1Cc1ccccc1	F508del corr 27.8 (no result: E-selectin induc)
CCCNC(=O)N1CC2(CCN(CC3CCCC3)CC2)c2c([nH]c3cc(OC)ccc23)[C@@H]1CO	none
COc1ccc(C2c3ccc4ccccc4c3Oc3ncn(CCCO)c(=N)c32)cc1 (centres undefined)	none (no result: E-selectin induc)
Cn1cc(C(=O)N/N=C/c2ccc3c(c2)OCO3)c2ccccc21	F508del corr 9.1
CC=Cc1ccc2n(c1=O)C[C@H]1[C@H](CO)[C@@H](C(=O)NC3CCC3)N(S(C)(=O)=O)[C@@H]21 (mixture of isomers)	none
O=C(O)C1(C(=O)O)CCCC1	none
Cc1ccc(S(=O)(=O)N2C[C@H]3[C@H]4C(=O)N(C)C(=O)[C@H]4CC(=O)[C@H]3[C@@H]2c2ccccc2Cl)cc1	none
C[C@H]1CN([C@@H](C)CO)C(=O)c2cc(/C=C/c3ccccc3)cnc2O[C@H]1CN(C)C(=O)c1ccc2c(c1)OCO2	none
O=C(C[C@@H]1CC[C@@H](NC(=O)Nc2ccccc2F)[C@@H](CO)O1)NCc1ccc(-c2ccccc2)cc1	none
COc1ccc(-c2ccc3c(c2)O[C@@H](CN(C)CC2CCOCC2)[C@H](C)CN([C@H](C)CO)S3(=O)=O)cc1	none
COc1ccccc1-c1ccc2n(c1=O)C[C@H]1[C@H](CO)[C@@H](C(=O)NCc3ccccc3Cl)N[C@@H]21	none (no result: F508del corr)
O=C(Cc1ccccc1)N1CC(=O)N2[C@H](CO)[C@@H](c3ccc(-c4ccccc4)cc3)[C@@H]2C1	F508del corr 11.7
COc1cc(OC)c2c(-c3cccc(-c4ccc(C#N)cc4)c3)cc(=O)oc2c1	none
O=C([C@H]1[C@H](CO)[C@H]2Cn3c(cccc3=O)[C@@H]1N2S(=O)(=O)c1ccccc1F)N1CCOCC1	none (no result: F508del corr)
C/C=C/c1ccc([C@H]2[C@H]3CN(CCC(F)(F)F)CCCCN3[C@H]2CO)cc1	none
Cc1cc2oc(C(=O)NCCc3ccc(S(N)(=O)=O)cc3)c(C)c2cc1C	F508del corr 12
CC(C)NC(=O)Nc1ccc2c(c1)CC(=O)N([C@H](C)CO)C[C@H](C)[C@@H](CN(C)Cc1ccc(C(=O)O)cc1)O2	E-selectin induc 39
CCOC(=O)[C@@H](CCc1ccccc1)N[C@H](C)C(=O)N1[C@H](C(=O)O)C[C@@H]2CCC[C@@H]21	none
C[C@H](NC(=O)C[C@@H]1C=C[C@@H](NC(=O)Nc2ccc3c(c2)OCO3)[C@@H](CO)O1)c1ccccc1	none
C[C@H](CO)N1C[C@H](C)[C@@H](CN(C)C(=O)Nc2ccccc2)Oc2c(NS(=O)(=O)c3cccs3)cccc2C1=O	none
C[C@@H]1CN([C@H](C)CO)C(=O)c2cccc(NS(=O)(=O)c3ccc(F)cc3)c2O[C@@H]1CN(C)S(=O)(=O)c1cccs1	E-selectin induc 35.6
C/C=C/c1ccc([C@H]2[C@H]3CN(C(=O)c4ccccc4)CC(=O)N3[C@H]2CO)cc1	none
S=C1NCN(Cc2ccccc2)CN1	none (no result: E-selectin induc)
C[C@@H]1CN([C@@H](C)CO)C(=O)c2cccc(NC(=O)CCCCCC(=O)Nc3ccccc3N)c2O[C@@H]1CN(C)S(=O)(=O)c1ccc(Cl)cc1	none
CN(C)C(=O)[C@H]1N[C@H]2c3ccc(-c4ccc(F)cc4)c(=O)n3C[C@H]2[C@@H]1CO	none (no result: F508del corr)
COc1cc(OC)c2c(-c3cccc(-c4ccc(OC)c(OC)c4)c3)cc(=O)oc2c1	F508del corr 9.2
CCNC(=O)C[C@H]1C=C[C@@H](NC(=O)NC2CCCCC2)[C@H](CO)O1	none
COc1ccc(C(=O)OCc2nc(N)nc(Nc3ccccc3C)n2)cc1OC	F508del corr 8.4
COc1ccc(S(=O)(=O)N(C)C[C@H]2Oc3ccc(NC(=O)c4ccncc4)cc3C(=O)N([C@H](C)CO)C[C@@H]2C)cc1	E-selectin induc 53.6
C[C@H](CO)N1C[C@H](C)[C@H](CN(C)C(=O)NC2CCCC2)OCc2cnnn2CCCC1=O	none
C[C@@H]1CN([C@H](C)CO)C(=O)c2cc(/C=C/c3ccccc3)cnc2O[C@@H]1CN(C)C	none
COc1ccccc1NC(=O)C(=O)NCC(c1ccco1)N1CCc2ccccc21 (centres undefined)	F508del corr 9.8
CO[C@@H]1CN(C)C(=O)c2cc(NS(=O)(=O)c3ccc(F)cc3)ccc2OC[C@H](C)NC[C@H]1C	none
O=C(N/N=C/c1ccc(OC(F)F)cc1)c1cc[n+]([O-])cc1	none
C[C@@H]1CN([C@@H](C)CO)C(=O)Cc2cc(NC(=O)Nc3cccc4ccccc34)ccc2O[C@@H]1CN(C)Cc1ccc(Cl)c(Cl)c1	F508del corr 9.9
O=C(NC[C@@H]1[C@@H](c2ccccc2)[C@@H](CO)N1Cc1ccccc1)c1ccccn1	none
COc1ccc2c3c([nH]c2c1)[C@@H](CO)N(S(C)(=O)=O)CC31CCN(Cc2cccc(F)c2)CC1	none
C[C@H](CO)N1C[C@H](C)[C@H](CN(C)Cc2ccc(Cl)c(Cl)c2)Oc2c(NS(=O)(=O)c3cn(C)cn3)cccc2C1=O	E-selectin induc 38
O=C(COC(=O)/C=C/c1ccc(F)cc1)Nc1ccc(Cl)cn1	none (no result: E-selectin induc)
COc1ccc(C(=O)N(CCc2ccccc2)Cc2ccccc2)c(OC)n1	E-selectin induc 30
COc1ccc(-c2ccnc(-c3ccc(O)cc3)n2)cc1	F508del corr 11 (no result: E-selectin induc)
C/C=C/c1ccc2c(c1)O[C@H](CN(C)C(=O)COC)[C@@H](C)CN([C@@H](C)CO)S2(=O)=O	none
Cc1noc(C)c1S(=O)(=O)N(C)C[C@H]1Oc2c(NS(=O)(=O)c3cn(C)cn3)cccc2C(=O)N([C@H](C)CO)C[C@H]1C	none

Screening data (PubChem)
